This is an account of results in ChEMBL document CHEMBL1156192, “N-((1-benzyl-1H-1,2,3-triazol-4-yl)methyl)arylamide as a new scaffold that provides rapid access to antimicrotubule agents: synthesis and evaluation of antiproliferative activity against select cancer cell lines” (J Med Chem, 2010).

Assay [1] can be described thus: Inhibition of tubulin polymerization at 10 uM. The procedure, abridged: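 Tubulin added in PIPES pH 6.9 buffer with EGTA, MgCl2, 5% glycerol; compound at 10 µM final from DMSO. After 10 min on ice, GTP added, then polymerization followed by absorbance at 340 nm for 30 min at 37 °C. Paclitaxel and nocodazole at 10 µM final as controls.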
Assay [2] deals with HeLa. Description: Cell cycle arrest in human HeLa cells assessed as accumulation at G2/G1 phase at 5 uM after 18 hrs by flow cytometry. Type of assay: functional. The procedure, abridged:
(§1)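 HeLa in RPMI-1640 with 10% FBS, Pen-Strep; 8 x 10^5 cells in 4 mL dosed at 5 µM (0.05% DMSO final) for 18 h, triplicate. Harvested cells fixed in 70% ice-cold ethanol 1 h at -20 °C, RNase A treated 2 h, propidium iodide 50 µg/mL stained. DNA content by flow cytometry, 20,000 events, single cells gated on PI width vs area.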

Assay [3] concerns HeLa. Description: Cell cycle arrest in human HeLa cells assessed as accumulation at G2 phase at 5 uM after 18 hrs by flow cytometry. Type of assay: functional. The procedure, abridged: as §1
For assay [4], the system named is HeLa. Description: Cell cycle arrest in human HeLa cells assessed as accumulation at G2/M cells at 5 uM after 18 hrs by flow cytometry. It counts as functional. A digest of the protocol:
as §1

Assay [5] deals with MCF7. Description: Antiproliferative activity against human MCF7 cells by crystal violet biomass reduction assay. It counts as functional, cell-based. The settings on record: TDE = time-dependent effect. A digest of the protocol:
(§2)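 Cells grown in α-MEM with 5% FBS at 37 °C, 5% CO2; 2,500 cells/well allowed 24 h before compound in DMSO, triplicates, ≥5 concentrations, 72 h exposure. Biomass read by crystal violet staining, Triton X-100 elution, OD 595 nm. IC50 from dose-response as 50% reduction in net cell mass versus vehicle, corrected with no-cell background.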

The subject of assay [6] is HeLa. Description: Cell cycle arrest in human HeLa cells assessed as accumulation at S phase at 5 uM after 18 hrs by flow cytometry. It counts as functional. A digest of the protocol: as §1
For assay [7], the system named is HeLa. Description: Change in cellular morphology of human HeLa cells assessed as DNA condensation at 5 uM after 18 hrs using propidium-iodide staining by confocal microscopy. It counts as functional, cell-based. The procedure, abridged: (§3)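 HeLa attached 3 h on cover slips, then 18 h with DMSO vehicle or 5 µM compound (0.05% DMSO final). Brief microtubule stabilizing buffer (PIPES pH 6.8), 0.5% glutaraldehyde fixation 10 min, NaBH4 quench, blocking; FITC anti-α-tubulin (1:50) with RNase A 2.5 h, then propidium iodide 50 µg/mL 15 min. Imaged by confocal microscopy.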

Assay [8] concerns HeLa. Description: Change in cellular morphology of human HeLa cells assessed as interference in microtubule formation at 5 uM after 18 hrs by confocal microscopy. It counts as functional, cell-based. A digest of the protocol: as §3
Assay [9] deals with HeLa. Description: Cell cycle arrest in human HeLa cells assessed as accumulation at G1 phase at 5 uM after 18 hrs by flow cytometry. Type of assay: functional. The procedure, abridged:
as §1

The subject of assay [10] is MCF7. Description: Antiproliferative activity against human MCF7 cells after 72 hrs by crystal violet biomass reduction assay. It counts as functional, cell-based. The settings on record: MCF7, 72 h. A digest of the protocol:
as §2

Assay [11] relates to HeLa. Description: Cell cycle arrest in human HeLa cells assessed as accumulation at M phase at 5 uM after 18 hrs by flow cytometry. Type of assay: functional, cell-based. A digest of the protocol:
as §1

A further assay relates to U-937. Description: Antiproliferative activity against human U937 cells by sulforhodamine B assay. It counts as functional, cell-based. A digest of the protocol:
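U-937 cells in RPMI-1640 with 10% FBS and 1% Pen-Strep; 4 x 10^4 cells/well, compound in DMSO, replicates of 5, 72 h at 37 °C, 5% CO2. Fixed with cold TCA overnight at 4 °C. Stained 30 min with 0.057% SRB in 1% acetic acid; bound dye released in 10 mM Tris base, A510 read. Vehicle and cell-free wells set 100%/0% biomass; IC50 from logistic fit.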

Assay [12] relates to HeLa. Description: Change in cellular morphology of human HeLa cells assessed as microtubule disruption at 5 uM after 18 hrs using FITC-conjugated alpha-tubulin antibody by confocal microscopy. It counts as functional, cell-based. A digest of the protocol: as §3
Assay [13] concerns Mycobacterium tuberculosis. Description: Antimycobacterial activity against Mycobacterium tuberculosis H37Rv. Type of assay: functional.

Converted amounts (≈) assume the structure as drawn. The source made the active and inactive calls. The rule behind the calls is not given here.

In the case of `CC(=O)O[C@H]1C(=O)[C@@]2(C)[C@H]([C@H](OC(=O)c3ccccc3)[C@]3(O)C[C@H](OC(=O)[C@H](O)[C@@H](NC(=O)c4ccccc4)c4ccccc4)C(C)=C1C3(C)C)[C@]1(OC(C)=O)CO[C@@H]1C[C@@H]2O`, the inhibition entry in [1] is “inactive”.

As for `O=C(NCc1cn(Cc2cccc(Oc3ccccc3)c2)nn1)c1ccccn1`, the Activity was 2% with HeLa [2]; 90.72% in the assay with HeLa [3]; greater than 90% in the assay on HeLa [4]; “tde” in the assay with MCF7 [5]; 7.59% with HeLa [6]; 0.86% in the assay with HeLa [9]. For the same molecule, the result with HeLa [7], in the assay with HeLa [8], with HeLa [11] and with HeLa [12] was Active. The inhibition entry in assay [1] was “Active”. Moreover, the IC50 in the assay on MCF7 [10] worked out at 0.046 µM; with U-937 it was 0.58 µM.

In assay [13], `CCCCCCCCCCCCCCCC(=O)N(O)CCCC[C@H](NC(=O)[C@H]1COC(c2ccccc2O)=N1)C(=O)O[C@@H](C)CC(=O)N[C@H]1CCCCN(O)C1=O` came in with an MIC of 3.9 µM (≈ 3.13 µg/mL).

`O=C(OCc1ccccc1)[C@H]1COC(c2ccccc2OCc2ccccc2)=N1`: the MIC in assay [13] is 4.2 µM (≈ 1.63 µg/mL). For the same molecule, the IC50 with MCF7 [10] was greater than 20 µM.

In [13], `COc1ccc(C2=NC(C(=O)Nc3ccccc3O)CO2)cc1` (configuration not stated) yielded an MIC of 13 µM (≈ 4.06 µg/mL). The IC50 in the assay with MCF7 [10] was greater than 20 µM.

For the molecule `CC(=O)NCc1cn(Cc2cccc(Oc3ccccc3)c2)nn1`, the Activity in the assay with HeLa [2] was determined as 1.87%; in the assay with HeLa [3] it was 17.26%; in the assay with HeLa [6], 24.94%; in the assay with HeLa [9] it was 53.85%. Also, in the assay with HeLa [4], the outcome was inactive. Moreover, the IC50 in the assay on MCF7 [10] is 6.4 µM; in the assay with U-937, 28 µM.

`O=C(NCc1cn(Cc2cccc(Oc3ccccc3)c2)nn1)c1ccccc1`: it took 0.245 µM to reach half-maximal inhibition with MCF7 [10] (IC50).

As for `COC(=O)Nc1nc2cc(C(=O)c3cccs3)ccc2[nH]1`, in assay [1], the inhibition result was “Active”.

Turning to `COc1cc2c(c(OC)c1OC)-c1ccc(OC)c(=O)cc1[C@@H](NC(C)=O)CC2` [COLCHICINE], the IC50 was determined as 0.0134 µM in the assay on MCF7 [10] and 0.008 µM in the assay on U-937.

Turning to `COc1cc2c(cc1O)CC[C@@H]1[C@@H]2CC[C@]2(C)[C@@H](O)CC[C@@H]12` [2-METHOXYESTRADIOL], the values for the IC50 with MCF7 [10] and with U-937 were 0.842 µM and 2.91 µM, respectively.
